The source made the active and inactive calls. The rule behind the calls is not given here.
Assays:
[1] = Inhibition of CpxA in Escherichia coli harboring lacZ reporter gene assessed as activation of CpxR incubated for 5 hrs by beta-galactosidase assay
Outline: (§1)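 Read-out is a CpxR-responsive lacZ reporter in a modified E. coli strain, measured as beta-galactosidase activity. Where potency is given it is an EC50. Values are mean ± SEM of at least three separate experiments, each run in triplicate. Compounds showing cytotoxicity or general stress-response activation were not scored.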

[2] = test system: Escherichia coli; experiment: Inhibition of CpxA phosphatase activity in Escherichia coli assessed as increase in the ratio of CpxR-P to CpxR at 10 uM incubated for 5 hrs by densitometric method
Outline: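 Wild-type and ΔcpxA E. coli were grown in medium with 0.4% glucose, with 0 or 10 μM compound. CpxR phosphorylation was resolved by Phos-Tag gel and Western blot. His6CpxR incubated with 0 or 20 mM acetyl phosphate served as a marker. The CpxR-P:CpxR ratio was quantified by densitometry, as average and standard deviation of 5 independent experiments.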

[3] = test system: Escherichia coli; experiment: Inhibition of CpxA in Escherichia coli harboring lacZ reporter gene assessed as activation of CpxR up to 80 uM incubated for 5 hrs by beta-galactosidase assay; outline: as §1
[4] = Drug uptake in Escherichia coli BW25113 at 16 to 128 ug/ml incubated for 1 to 40 mins by UHPLC-Q/TOF analysis; assay type: ADME
Outline: (§2)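 Isogenic E. coli strains: wild-type efflux or TolC-deficient (efflux-deficient), each with or without an arabinose-induced large outer-membrane pore (hyperporinated). Cells were incubated with increasing compound concentrations. Intracellular accumulation was measured by mass spectrometry after 1 and 40 min.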

[5] = Drug uptake in Escherichia coli BW25113 harboring tolC deletion mutant at 16 to 128 ug/ml incubated for 1 to 40 mins by UHPLC-Q/TOF analysis; assay type: ADME; outline: as §2
[6] = Drug uptake in Escherichia coli BW25113 attTn7::mini-Tn7T-Kmrr-araC-ParaBAD-fhuAdeltaCdelta4L at 16 to 128 ug/ml incubated for 1 to 40 mins by UHPLC-Q/TOF analysis; assay type: ADME; outline: as §2
[7] = Drug uptake in Escherichia coli BW25113 deltatolCygiBCattTn7::mini-Tn7T-Kmr-araC-ParaBAD-fhuAdeltaCdelta4L at 16 to 128 ug/ml incubated for 1 to 40 mins by UHPLC-Q/TOF analysis; assay type: ADME; outline: as §2

SMILES	EC50 ([1]; read-out: EC50) [µM]	further results
O=[N+]([O-])c1ccc2[nH]c3c(c2c1)CCCC3	> 160	
N[C@@H]1CCCc2c1[nH]c1ccc(F)cc21	3.5	inhibition [2]: Active
COc1ccc2[nH]c3c(c2c1)CCCC3N (racemic)	> 100	
N[C@H](Cc1ccccc1)C(=O)Nc1ccc(F)cc1		inhibition [3]: inactive
N#Cc1ccc2[nH]c3c(c2c1)CCCC3N (racemic)	> 100	
CC(N)c1cc2cc(Br)ccc2[nH]1 (stereo not given)	44.2	
CC(C)[C@@H](N)C(=O)Nc1ccc(F)cc1		inhibition [3]: inactive
CC(C)[C@@H](N)C(=O)Nc1ccc(F)c(F)c1		inhibition [3]: inactive
NC1CCCc2c1[nH]c1cc(F)ccc21 (racemic)	11.9	
NC1CCCc2c1[nH]c1cc(F)c(F)cc21 (racemic)	2.7	
N[C@H]1CCCc2c1[nH]c1ccc(F)cc21	> 100	
Fc1ccc2[nH]c3c(c2c1)CCCC3		Drug uptake [4]: Active; Drug uptake [5]: Not Active
C[C@@H](N)C(=O)Nc1ccc(F)c(F)c1		inhibition [3]: inactive
NC1CCCc2c1[nH]c1ccc(Br)cc21 (racemic)		EC50 [1]: Nd(Toxic)
Cc1ccc2[nH]c3c(c2c1)CCCC3N (racemic)	34.1	
NC1CCCc2c1[nH]c1c(C(F)(F)F)cccc21 (racemic)	> 100	
NC1CCCc2c1[nH]c1cccc(F)c21 (racemic)	65.9	

SMILES	EC50 ([1]; read-out: EC50) [µM]	further results
NC1CCCc2c1[nH]c1ccc(C(F)(F)F)cc21 (racemic)	23.1	
NC1CCCc2c1[nH]c1ccc(C(=O)O)cc21 (racemic)	> 100	
NC1CCCc2c1[nH]c1cccc(C(F)(F)F)c21 (racemic)	> 100	
NC1CCCc2c1[nH]c1ccc(F)cc21 (racemic)	7.7	Drug uptake [6]: Active; Drug uptake [4]: Active; Drug uptake [5]: Active; Drug uptake [7]: Active
NC1CCCc2c1[nH]c1cc(C(F)(F)F)ccc21 (racemic)		EC50 [1]: Nd(Toxic)
NC1CCCc2c1[nH]c1c(F)cccc21 (racemic)	56.8	
NC1CCCc2c1[nH]c1ccc([N+](=O)[O-])cc21 (racemic)	24.8	inhibition [2]: Active
NCc1cc2cc(F)ccc2[nH]1	79.5	
NC1CCCc2c1[nH]c1ccccc21 (racemic)	30.2	
OC1CCCc2c1[nH]c1ccccc21 (stereo not given)	> 100	
COC(=O)c1ccc2[nH]c3c(c2c1)CCCC3N (racemic)	> 100	
NC1CCCc2c1[nH]c1ccc(S(N)(=O)=O)cc21 (racemic)	> 100	
NC1CCCc2c1[nH]c1ccc(Cl)cc21 (racemic)	10.9	
N[C@@H]1CCCc2c1[nH]c1cc(F)c(F)cc21	1.1	
C[C@@H](N)C(=O)Nc1ccc(F)cc1		inhibition [3]: inactive
CCC(C)[C@@H](N)C(=O)Nc1ccc(F)cc1 (stereo not given in full)		inhibition [3]: inactive
